One assay concerns MCF7. Put plainly: Cytotoxicity against human MCF7 cells after 48 hrs by SRB assay. In kind it is functional, cell-based. Conditions: MCF7, 48 h. The procedure, abridged: (§1)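 SRB protein-staining microculture growth assay following the Monks method. Cells were detached with 0.1% (w/v) trypsin-EDTA, counted by hemocytometer and diluted in complete medium to 5 × 10⁴ cells/mL (K-562, MCF-7), 7.5 × 10⁴ cells/mL (U-251, PC-3) or 10 × 10⁴ cells/mL (HCT-15). DMSO stocks were tested at 100, 31, 10, 3.1 and 1. After 48 h, cells were fixed in situ with 50% TCA for 60 min at 4 °C. IC50 is the mean of three experiments.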
A general note: Sulforhodamine B stains cellular protein and so reports cell mass.

In a further assay the test system is U-251. Put plainly: Cytotoxicity against human U251 cells after 48 hrs by SRB assay. In kind it is functional, cell-based. Conditions: U-251, 48 h. The procedure, abridged: as §1
Another assay has as its system PC-3. Put plainly: Cytotoxicity against human PC3 cells after 48 hrs by SRB assay. The following applies: PC-3, 48 h. Format: functional, cell-based. The procedure, abridged:
as §1

Assay [1] is described as follows: Inhibition of Marthasterias glacialis oocyte CDK1/Cyclin B.
For a further assay, the system named is K562. Put plainly: Cytotoxicity against human K562 cells after 48 hrs by SRB assay. Format: functional, cell-based. The following applies: K562, 48 h. In short, it runs like this:
as §1

The target of assay [2] is Glycogen synthase kinase-3 beta (Homo sapiens, UniProt P49841). The assay is described as follows: Inhibition of GSK3-beta expressed in Sf9 cells.
Assay [3] has as its target Cyclin-dependent kinase 5/CDK5 activator 1 (Homo sapiens, UniProt Q00535). The assay is described as follows: Inhibition of recombinant CDK5/p25 expressed in Escherichia coli.
The test system of a further assay is HCT-15. Put plainly: Cytotoxicity against human HCT15 cells after 48 hrs by SRB assay. In kind it is functional, cell-based. The following applies: HCT-15, 48 h. The procedure, abridged:
as §1

Chain of Glycogen synthase kinase-3 beta (P49841 whole entry): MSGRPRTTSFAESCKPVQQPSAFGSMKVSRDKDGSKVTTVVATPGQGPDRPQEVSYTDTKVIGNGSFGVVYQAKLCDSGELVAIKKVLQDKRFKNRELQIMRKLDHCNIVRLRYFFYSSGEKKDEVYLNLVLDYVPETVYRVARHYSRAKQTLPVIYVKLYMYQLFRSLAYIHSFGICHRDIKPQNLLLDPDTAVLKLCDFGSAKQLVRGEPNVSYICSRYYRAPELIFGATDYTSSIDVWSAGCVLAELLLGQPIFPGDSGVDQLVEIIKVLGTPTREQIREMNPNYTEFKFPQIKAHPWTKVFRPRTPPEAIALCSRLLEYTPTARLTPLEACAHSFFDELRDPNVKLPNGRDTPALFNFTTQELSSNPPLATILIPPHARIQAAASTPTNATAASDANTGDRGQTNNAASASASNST
Chain of Cyclin-dependent kinase 5/CDK5 activator 1 (Q00535 whole entry): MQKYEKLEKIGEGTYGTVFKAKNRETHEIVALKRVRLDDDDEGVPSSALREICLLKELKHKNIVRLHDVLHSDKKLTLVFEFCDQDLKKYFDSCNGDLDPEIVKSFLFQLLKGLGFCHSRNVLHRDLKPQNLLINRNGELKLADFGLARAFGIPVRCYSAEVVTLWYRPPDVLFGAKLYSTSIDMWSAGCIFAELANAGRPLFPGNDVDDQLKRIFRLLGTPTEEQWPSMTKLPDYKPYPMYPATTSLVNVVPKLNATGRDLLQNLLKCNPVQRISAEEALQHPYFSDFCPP
Chain of Cyclin-dependent kinase 5/CDK5 activator 1 (Q15078 whole entry, further chain): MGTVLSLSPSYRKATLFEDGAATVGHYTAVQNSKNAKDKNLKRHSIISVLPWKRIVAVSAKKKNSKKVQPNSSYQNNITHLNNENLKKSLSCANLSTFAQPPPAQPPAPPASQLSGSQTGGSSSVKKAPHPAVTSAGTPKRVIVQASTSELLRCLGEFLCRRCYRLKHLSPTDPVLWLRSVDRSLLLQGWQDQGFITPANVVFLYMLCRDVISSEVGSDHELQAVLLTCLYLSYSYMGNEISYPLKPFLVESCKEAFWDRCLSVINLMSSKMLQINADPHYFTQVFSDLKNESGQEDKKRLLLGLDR

Broadly, the IC50 is the concentration at which inhibition is half-maximal. With `CC1(C)CNC(=O)c2cc3n(c2C1)CCc1cc(Br)ccc1-3`, the IC50 was 43.1 µM with MCF7; 18.1 µM in the assay on U-251; 33.6 µM in the assay on PC-3; > 10 µM in assay [1]; 36.1 µM in the assay on K562; > 10 µM in assay [2]. Further, the values for the IC50 (in assay [3]; in the assay on HCT-15) were > 10 µM and 25.6 µM, respectively.
For the compound `COc1ccc2c(c1)CCn1c-2cc2c1CC(C)(C)CNC2=O`, the IC50 in the assay with MCF7, with U-251, in the assay on PC-3, in the assay with K562 and in the assay with HCT-15 was > 100 µM in each case.
For the compound `CC1(C)CNC(=O)c2cc(-c3ccc([N+](=O)[O-])cc3)n(-c3ccc(Cl)cc3)c2C1`, the IC50 in the assay with MCF7 was found to be 51.7 µM; with U-251, 28.8 µM; in the assay with PC-3, 17.4 µM; with K562 it was 15.1 µM; in the assay with HCT-15, 20 µM.
Consider `CC1(C)CNC(=O)c2cc3n(c2C1)CCc1cc(Cl)ccc1-3`, for which the IC50 in the assay on MCF7 is > 100 µM; in the assay on U-251, > 100 µM; in the assay on PC-3, > 100 µM; in the assay on K562, > 100 µM; in the assay on HCT-15, 39.6 µM.
Consider `CC1(C)CNC(=O)c2cc3n(c2C1)CCc1ccccc1-3`, for which the IC50 with MCF7, in the assay with U-251, with PC-3, in the assay with K562 and with HCT-15 was > 100 µM throughout.
On to `CC1(C)CC(=O)c2cc3n(c2C1)CCc1cc(Br)ccc1-3`, for which the IC50 in the assay with MCF7 is 35 µM; in the assay on U-251 it was 53.3 µM; with PC-3, 50.6 µM; in the assay with K562, 23.9 µM; in the assay on HCT-15 it was 36 µM.
On the same counts, the results for `COc1ccc2c(c1)CCn1c-2cc2c1CC(C)(C)CC2=O` are > 100 µM, > 100 µM, > 100 µM, 57.5 µM and > 100 µM.
Turning to `CC1(C)CC(=O)c2cc3n(c2C1)CCc1cc(Cl)ccc1-3`, the IC50 in the assay on MCF7 is 41.8 µM; in the assay on U-251 it was > 100 µM; in the assay with PC-3 it was > 100 µM; in the assay on K562 it was 10.2 µM; in the assay with HCT-15, 24.8 µM.
As to `CC1(C)CNC(=O)c2cc(-c3ccc([N+](=O)[O-])cc3)n(-c3ccc(Br)cc3)c2C1`, the IC50 in the assay on MCF7 is > 100 µM; in the assay on U-251, 25.6 µM; with PC-3, 21.1 µM; with K562, > 100 µM; with HCT-15, > 100 µM.
On to `CC1(C)CNC(=O)c2cc3n(c2C1)CCc1cc(F)ccc1-3`, for which the IC50 with MCF7 was 54.5 µM; with U-251, > 100 µM; in the assay with PC-3, > 100 µM; in assay [1], > 10 µM; with K562, 33.7 µM; in assay [2], > 10 µM. Also, the results for the IC50 (in assay [3]; with HCT-15) were > 10 µM and > 100 µM, respectively.
For the compound `CC1(C)CC(=O)c2cc3n(c2C1)CCc1ccccc1-3`, the IC50 is > 100 µM in the assay on MCF7; > 100 µM with U-251; > 100 µM in the assay on PC-3; 36.8 µM in the assay on K562; > 100 µM with HCT-15.
`CC1(C)CNC(=O)c2cc3n(c2C1)CCc1cc([N+](=O)[O-])ccc1-3`: the IC50 in the assay with MCF7 was 43.1 µM; in the assay with U-251 it was > 100 µM; with PC-3, 25.8 µM; in assay [1], > 10 µM; with K562, > 100 µM; in assay [2], > 10 µM. In addition, the IC50 in assay [3] is > 10 µM; in the assay on HCT-15, 29.5 µM.
With `CC1(C)CC(=O)c2cc3n(c2C1)CCc1cc([N+](=O)[O-])ccc1-3`, the IC50 in the assay on MCF7 was > 100 µM; in the assay on U-251, > 100 µM; in the assay with PC-3, > 100 µM; with K562, 73.7 µM; with HCT-15 it was 16.7 µM.
Regarding `CC1(C)CC(=O)c2cc3n(c2C1)CCc1cc(F)ccc1-3`, the IC50 in the assay with MCF7 is > 100 µM; with U-251, > 100 µM; with PC-3 it was > 100 µM; in the assay with K562, 27.2 µM; in the assay on HCT-15 it was 65.5 µM.
Consider `O=C1Cc2c([nH]c3ccc([N+](=O)[O-])cc23)-c2ccccc2N1` [ALSTERPAULLONE], for which the IC50 in the assay on MCF7 amounted to 1.24 µM; with U-251, 0.68 µM; with PC-3, 1.12 µM; with K562, 1.58 µM; in the assay on HCT-15, 0.62 µM.
For `O=C1Cc2c([nH]c3ccc(Br)cc23)-c2ccccc2N1` [KENPAULLONE], the IC50 is > 100 µM in the assay with MCF7; > 100 µM in the assay on U-251; > 100 µM with PC-3; > 100 µM with K562; 23.9 µM in the assay with HCT-15.

(Values after ChEMBL document CHEMBL1152758, “Synthesis and cytotoxic activity of new azepino[3',4':4,5]pyrrolo[2,1-a]isoquinolin-12-ones” (Bioorg Med Chem, 2009).)
